Measured values published in ChEMBL document CHEMBL4823320, “SAR of novel benzothiazoles targeting an allosteric pocket of DENV and ZIKV NS2B/NS3 proteases” (Bioorg Med Chem, 2021).

How the values were obtained:
[1] = target: Nonstructural protein 3 (Zika virus, UniProt A0A024AXB9); assay: Inhibition of ZIKV NS2B-NS3 protease expressed in Escherichia coli BL21(DE3) using Boc-Gly-Arg-Arg-AMC as substrate by FRET assay
Method in brief: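 His-tagged ZIKV NS2B/NS3 protease in 50 mM Tris pH 9.0, 20% glycerol, 1 mM CHAPS with 100 µM Boc-Gly-Arg-Arg-AMC. Dilution series 0.01–100 µM, read every 30 s for 10 min at 25 °C. IC50 from a four-parameter fit of hydrolysis rate; mean ± SD of ≥3 independent measurements.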

[2] = target: Genome polyprotein (dengue virus type 2, UniProt P29990); assay: Inhibition of DENV2 NS2B-NS3 protease expressed in Escherichia coli BL21(DE3) using Boc-Gly-Arg-Arg-AMC as substrate by FRET assay
Method in brief: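 Recombinant His-tagged NS2B/NS3 protease, expressed in E. coli BL21-Gold (DE3) (1 mM IPTG, 20 °C, 16 h) and purified by Ni affinity and size exclusion. Assayed in 50 mM Tris pH 9.0, 20% glycerol, 1 mM Chaps, with 100 μM Boc-Gly-Arg-Arg-AMC. Fluorescence read every 30 s for 10 min at 25 °C; inhibitor 0.01–100 μM. IC50 from a four-parameter fit of hydrolysis rate; ≥3 independent experiments.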

[3] = target: Trypsin (Homo sapiens) (UniProt P07477+P07478+P35030); assay: Inhibition of Trypsin (unknown origin) assessed as residual enzyme activity at 20 uM by FRET assay relative to control; type: protein assay
Method in brief: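 Trypsin in 50 mM Tris pH 8.0, 100 mM NaCl, 5 mM EDTA with 40 µM Z-Phe-Arg-AMC. Compound at 20 µM, read every 30 s for 10 min at 25 °C. Residual activity is relative to DMSO control; mean ± SD, ≥3 independent measurements.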

[4] = target: Prothrombin (Homo sapiens) (UniProt P00734); assay: Inhibition of Thrombin (unknown origin) assessed as residual enzyme activity at 20 uM by FRET assay relative to control
Method in brief: (§1)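 Compound at 20 µM, read every 30 s for 10 min at 25 °C. Residual activity is relative to DMSO control; mean ± SD, ≥3 independent measurements.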

[5] = target: Chymotrypsin (Homo sapiens) (UniProt Q99895+P17538+P40313+Q6GPI1); assay: Inhibition of Chymotrypsin (unknown origin) assessed as residual enzyme activity at 20 uM by FRET assay relative to control; type: protein assay
Method in brief: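 α-Chymotrypsin in 50 mM Tris pH 8.0, 100 mM NaCl with Succ-Leu-Tyr-AMC. Compound at 20 µM, read every 30 s for 10 min at 25 °C. Residual activity is relative to DMSO control; mean ± SD, ≥3 independent measurements.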

[6] = target: Urokinase-type plasminogen activator (Homo sapiens) (UniProt P00749); assay: Inhibition of Urokinase plasminogen activator (unknown origin) assessed as residual enzyme activity at 20 uM by FRET assay relative to control
Method in brief: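 Urokinase plasminogen activator in 50 mM Tris pH 7.4, 50 mM NaCl, 0.5 mM EDTA with 240 µM Z-Gly-Gly-Arg-AMC. Compound at 20 µM, read every 30 s for 10 min at 25 °C. Residual activity is relative to DMSO control; mean ± SD, ≥3 independent measurements.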

[7] = tested on: Severe acute respiratory syndrome coronavirus 2; assay: Inhibition of SARS-CoV-2 Main protease assessed as residual enzyme activity at 20 uM by FRET assay relative to control
Method in brief: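 Compound at 20 μM; fluorescence read every 30 s for 10 min at 25 °C. Residual activity expressed relative to DMSO control; mean of ≥3 independent measurements.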

[8] = Inhibition of Rhodesain (unknown origin) assessed as residual enzyme activity at 20 uM by FRET assay relative to control
Method in brief: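 Compound at 20 µM, fluorescence read every 30 s for 10 min at 25 °C. Residual activity is relative to DMSO control; mean ± SD, ≥3 independent measurements.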

[9] = target: T1, Sortase A (Staphylococcus aureus) (UniProt Q9S446); assay: Inhibition of staphylococcus aureus Sortase A protease assessed as residual enzyme activity at 20 uM by FRET assay relative to control; method in brief: as §1
T1 sequence (whole entry): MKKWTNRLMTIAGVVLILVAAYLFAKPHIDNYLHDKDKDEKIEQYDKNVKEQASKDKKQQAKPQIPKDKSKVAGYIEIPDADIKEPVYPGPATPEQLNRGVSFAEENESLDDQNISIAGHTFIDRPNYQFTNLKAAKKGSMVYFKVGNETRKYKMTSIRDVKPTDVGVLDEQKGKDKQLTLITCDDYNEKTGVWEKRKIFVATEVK

[10] = target: Nonstructural protein 3 (Zika virus) (UniProt A0A024AXB9); assay: Inhibition of ZIKV NS2B-NS3 protease expressed in Escherichia coli BL21(DE3) using Boc-Gly-Arg-Arg-AMC as substrate at 20 uM by FRET assay
Method in brief: (§2)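 His-tagged NS2B/NS3 protease, purified by Ni affinity and size exclusion, in 50 mM Tris pH 9.0, 20% glycerol, 1 mM CHAPS with 100 µM Boc-Gly-Arg-Arg-AMC. Fluorescence is read every 30 s for 10 min at 25 °C. Percent inhibition is at a single inhibitor concentration of 20, 100 or 200 µM; ≥3 independent measurements.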

[11] = target: Genome polyprotein (dengue virus type 2) (UniProt P29990); assay: Inhibition of DENV2 NS2B-NS3 protease expressed in Escherichia coli BL21(DE3) using Boc-Gly-Arg-Arg-AMC as substrate at 20 uM by FRET assay; method in brief: as §2
[12] = Chemical stability of compound in tris assay buffer at pH 9 measured after 15 mins by HPLC/MS analysis; type: physicochemical; conditions: pH 9, 0.25 h
Method in brief: (§3)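 Compound incubated in protease assay buffer (Tris pH 9.0) under simulated assay conditions and analysed by HPLC/MS after 15 min, 90 min and 20 h. Stability is the compound peak integral in the 210 nm UV trace as a proportion of the total integral.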

[13] = Chemical stability of compound in tris assay buffer at pH 9 measured after 90 mins by HPLC/MS analysis; type: physicochemical; conditions: pH 9, 1.5 h; method in brief: as §3
[14] = Chemical stability of compound in tris assay buffer at pH 9 measured after 20 hrs by HPLC/MS analysis; type: physicochemical; conditions: pH 9, 20 h; method in brief: as §3
[15] = Chemical stability of compound in cell culture conditions at pH 7.4 HEPES buffer measured after 15 mins by HPLC/MS analysis; type: physicochemical; conditions: read-out: Stabilty
Method in brief: (§4)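 Compound incubated under simulated cell-assay conditions (HEPES pH 7.4) and analysed by HPLC/MS after 15 min, 90 min and 20 h. Stability is the compound peak integral in the 210 nm UV trace as a fraction of the total integral.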

[16] = Chemical stability of compound in cell culture conditions at pH 7.4 HEPES buffer measured after 90 mins by HPLC/MS analysis; type: physicochemical; conditions: read-out: Stabilty; method in brief: as §4
[17] = Chemical stability of compound in cell culture conditions at pH 7.4 HEPES buffer measured after 20 hrs by HPLC/MS analysis; type: physicochemical; conditions: read-out: Stabilty; method in brief: as §4

Row | Structure (SMILES) | IC50 [1] | IC50 [2] | inhibition [10] | inhibition [11] | also measured
1 | O=C(Nc1ccccc1)[C@@H]1CCCN1C(=O)c1cc2c(O)cc(O)cc2o1 | 20.1 µM | 27.7 µM | – | – | –
2 | O=C(Nc1ccccc1)[C@@H]1CCCN1C(=O)c1nc2cc(O)c(O)cc2s1 | 4 µM | 11.6 µM | – | – | –
3 | O=C(Nc1ccccc1)[C@@H]1CCCCN1C(=O)c1cc2cc(O)c(O)cc2o1 | 2.9 µM | 4.73 µM | – | – | Activity [3]: 95%; Activity [4]: 93%; Activity [5]: 77%; Activity [6]: 94%; Activity [7]: 57%; Activity [8]: 90%; Activity [9]: 74%
4 | O=C(CCNC(=O)c1ccccc1)Nc1nc2cc(O)c(O)cc2s1 | – | – | 38% | 23% | –
5 | O=C(Nc1ccccc1)[C@@H]1CCCN1C(=O)c1ccc2cc(O)c(O)cc2c1 | – | – | 42% | 9% | –
6 | Cc1ccc(S(=O)(=O)NC(CSCc2ccccc2)C(=O)Nc2nc3cc(O)c(O)cc3s2)cc1 (single isomer, unassigned) | 2.13 µM | – | – | 57% | –
7 | O=C(Nc1nc2cc(O)c(O)cc2s1)C(c1ccc(O)cc1)c1ccc(O)cc1 | – | – | 54% | 45% | –
8 | O=C(Nc1ccccc1)[C@@H]1CCCN1C(=O)c1cc2cc(O)c(O)cc2s1 | 3.43 µM | 4.01 µM | – | – | –
9 | Cc1ccc(S(=O)(=O)N2CCC[C@@H]2C(=O)Nc2nc3cc(O)c(O)cc3s2)cc1 | – | – | – | – | Activity [3]: 96%; Activity [4]: 97%; Activity [5]: 100%; Activity [6]: 100%; Activity [7]: 94%; Activity [8]: 93%; Activity [9]: 83%
10 | O=C(Nc1nc2cc(O)c(O)cc2s1)c1ccc(Cl)c(Cl)c1 | – | 4.86 µM | 39% | – | –
11 | O=C(Nc1nc2cc(O)c(O)cc2s1)c1ccc(Cl)cc1 | 6.66 µM | 5.97 µM | – | – | –
12 | O=C(Nc1ccccc1)c1cnc2cc(O)c(O)cc2c1 | 6.38 µM | 3.63 µM | – | – | –
13 | O=C(Nc1ccccc1)c1cc2cc(O)c(O)cc2s1 | 1.59 µM | 2.73 µM | – | – | –
14 | O=C(Nc1ccccc1)c1cc2cc(O)c(O)cc2[nH]1 | 3.44 µM | 6.9 µM | – | – | –
15 | O=C(C[C@H](NC(=O)c1ccccc1)C(=O)Nc1nc2cc(O)c(O)cc2s1)Nc1ccccc1 | 5.48 µM | 9.95 µM | – | – | –
16 | Cc1ccc(S(=O)(=O)N[C@@H](C)C(=O)Nc2nc3cc(O)c(O)cc3s2)cc1 | 6.48 µM | – | – | 39% | –
17 | Cc1ccc(S(=O)(=O)N[C@@H](Cc2ccccc2)C(=O)Nc2nc3cc(O)c(O)cc3s2)cc1 | 3.66 µM | – | – | 33% | –

Row | Structure (SMILES) | IC50 [1] | IC50 [2] | inhibition [10] | inhibition [11] | also measured
18 | O=[N+]([O-])c1ccc2nc(NC(=S)Nc3ccc(I)cc3)sc2c1 | 6.51 µM | 11.2 µM | – | – | –
19 | O=C(Nc1ccccc1)[C@@H]1CCCN1C(=O)c1cc2cc(O)c(O)cc2[nH]1 | – | – | 44% | 36% | –
20 | O=C(CN(C(=O)c1ccccc1)c1ccccc1)Nc1nc2cc(O)c(O)cc2s1 | 2.07 µM | – | – | 56% | –
21 | O=C(N[C@@H](Cc1ccc(O)cc1)C(=O)Nc1nc2cc(O)c(O)cc2s1)c1ccccc1 | 4.59 µM | – | – | 63% | –
22 | O=C(Nc1nc2ccc([N+](=O)[O-])cc2s1)c1ccc(I)cc1 | – | – | 49% | 36% | –
23 | Cc1ccc(S(=O)(=O)N[C@H](C(=O)Nc2nc3cc(O)c(O)cc3s2)C(C)(C)C)cc1 | 5.74 µM | – | – | 44% | –
24 | O=C(Nc1ccccc1)[C@@H]1CCCN1C(=O)c1cnc2cc(O)c(O)cc2c1 | – | – | 44% | 23% | –
25 | O=C(Nc1ccc(I)cc1)c1nc2cc(O)c(O)cc2s1 | 1.3 µM | 2.48 µM | – | – | –
26 | Cc1ccc(C(=O)Nc2nc3cc(O)c(O)cc3s2)cc1 | 15.4 µM | 6.39 µM | – | – | –
27 | CCN(CC)C(=O)C[C@H](NC(=O)c1ccccc1)C(=O)Nc1nc2cc(O)c(O)cc2s1 | – | – | 13% | 16% | –
28 | Cc1ccc(S(=O)(=O)N[C@H](C)C(=O)Nc2nc3cc(O)c(O)cc3s2)cc1 | – | – | 26% | 14% | –
29 | O=C(O)C[C@H](NC(=O)c1ccccc1)C(=O)Nc1nc2cc(O)c(O)cc2s1 | – | – | 45% | 32% | –
30 | O=C(Nc1nc2cc(O)c(O)cc2s1)c1ccc(-c2ccccc2)cc1 | 1.22 µM | 7.8 µM | – | – | –
31 | O=C(Nc1ccccc1)c1nc2cc(O)c(O)cc2s1 | 9.19 µM | 27 µM | – | – | Stabilty [12]: 95%; Stabilty [13]: 94%; Stabilty [14]: 88%; remaining at 0.25 h [15]: 95%; remaining at 1.5 h [16]: 95%; remaining at 20 h [17]: 95%
32 | CC[C@H](C)[C@H](NS(=O)(=O)c1ccc(C)cc1)C(=O)Nc1nc2cc(O)c(O)cc2s1 | 5.35 µM | – | – | 33% | –
33 | O=C(Nc1nc2cc(O)c(O)cc2s1)C(c1ccc(Cl)cc1)c1ccc(Cl)cc1 | 0.96 µM | – | – | 58% | –
